Assay results taken from ChEMBL document CHEMBL1125602, “Inhibitors of the protease from human immunodeficiency virus: design and modeling of a compound containing a dihydroxyethylene isostere insert with high binding affinity and effective antiviral activity” (J Med Chem, 1991).
pKi: −log10 of the molar value.

Legend:
[1] = target: Human immunodeficiency virus type 1 protease (Human immunodeficiency virus 1, UniProt Q72874); assay: Inhibitory activity against HIV-1 protease
Procedure, shortened: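 Recombinant HIV-1 protease refolded from E. coli inclusion bodies; substrate GSP (H-Val-Ser-Gln-Asn-Tyr-Pro-Ile-Val-OH) at 2.5 mM. Run at 30 °C in 100 mM sodium acetate pH 5.5 with 10% glycerol, 5% ethylene glycol, 0.1% Nonidet P-40. Inhibitor added before enzyme, five to seven concentrations. Stopped at 30 min with TFA, products by HPLC; Ki from Dixon plots.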

[2] = The compound was tested for its antiviral activity against vaccinia virus in CV-1 monkey cells at 10 uM; format: functional; settings: Cercopithecidae

Compound	pKi [1]	inhibition at 10 µM [2] [%]
CC[C@H](C)[C@H](NC(=O)[C@H](C(C)C)[C@@H](O)[C@H](O)[C@H](CC1CCCCC1)NC(=O)CC1CCCCC1)C(=O)NCc1ccccn1	7.66	80
CC[C@H](C)[C@H](NC(=O)[C@H](C(C)C)[C@@H](O)[C@H](O)[C@H](CC1CCCCC1)NC(=O)[C@H](Cc1c[nH]cn1)NC(=O)COc1cccc2ccccc12)C(=O)NCc1ccccn1	> 9.00	
CC[C@H](C)[C@H](NC(=O)[C@H](C(C)C)[C@H](O)[C@H](O)[C@H](CC(C)C)NC(=O)[C@H](Cc1c[nH]cn1)NC(=O)[C@@H](Cc1ccccc1)NC(=O)OC(C)(C)C)C(=O)NCc1ccccn1	6.30	
CC[C@H](C)[C@H](NC(=O)[C@H](C(C)C)[C@@H](O)[C@H](O)[C@H](CC(C)C)NC(=O)[C@H](Cc1c[nH]cn1)NC(=O)COc1ccccc1)C(=O)NCc1ccccn1	8.30	
CC[C@H](C)[C@H](NC(=O)[C@@H](CC(C)C)[C@@H](O)[C@H](O)[C@H](CC(C)C)NC(=O)[C@H](Cc1c[nH]cn1)NC(=O)COc1cccc2ccccc12)C(=O)NCc1ccccn1	6.66	
CC[C@H](C)[C@H](NC(=O)[C@H](C(C)C)[C@@H](O)[C@H](O)[C@H](CC(C)C)NC(=O)[C@H](Cc1c[nH]cn1)NC(=O)COc1cccc2ccccc12)C(=O)NCc1ccccn1	8.30	
CC[C@H](C)[C@H](NC(=O)[C@H](C(C)C)[C@@H](O)[C@H](O)[C@H](CC1CCCCC1)NC(=O)[C@H](Cc1c[nH]cn1)NC(=O)COc1ccccc1)C(=O)NCc1ccccn1	8.70	100
CC[C@H](C)[C@H](NC(=O)[C@H](CC(C)C)[C@@H](O)[C@H](O)[C@H](CC1CCCCC1)NC(=O)[C@H](Cc1c[nH]cn1)NC(=O)COc1cccc2ccccc12)C(=O)NCc1ccccn1	8.30	
CC[C@H](C)[C@H](NC(=O)[C@H](C(C)C)[C@@H](O)[C@H](O)[C@H](CC1CCCCC1)NC(=O)[C@H](Cc1c[nH]cn1)NC(=O)CN)C(=O)NCc1ccccn1	7.96	0
CC[C@H](C)[C@H](NC(=O)[C@@H](Cc1ccccc1)[C@@H](O)[C@H](O)[C@H](Cc1ccccc1)NC(=O)[C@H](Cc1c[nH]cn1)NC(=O)COc1cccc2ccccc12)C(=O)NCc1ccccn1	7.92	
CC[C@H](C)[C@H](NC(=O)[C@H](CC(C)C)[C@@H](O)[C@H](O)[C@H](CC(C)C)NC(=O)[C@H](Cc1c[nH]cn1)NC(=O)COc1cccc2ccccc12)C(=O)NCc1ccccn1	8.15	
CC[C@H](C)[C@H](NC(=O)[C@H](C(C)C)[C@@H](O)[C@H](O)[C@H](CC1CCCCC1)NC(=O)[C@H](Cc1c[nH]cn1)NC(=O)CO)C(=O)NCc1ccccn1	8.40	0
CC[C@H](C)[C@H](NC(=O)[C@H](C(C)C)[C@@H](O)[C@H](O)[C@H](CC(C)C)NC(=O)[C@H](Cc1c[nH]cn1)NC(=O)[C@@H](Cc1ccccc1)NC(=O)OC(C)(C)C)C(=O)NCc1ccccn1	7.55	
CC[C@H](C)[C@H](NC(=O)[C@H](CC1CCCCC1)[C@@H](O)[C@H](O)[C@H](CC1CCCCC1)NC(=O)[C@H](Cc1c[nH]cn1)NC(=O)COc1cccc2ccccc12)C(=O)NCc1ccccn1	7.59	
